Results: ChEMBL document CHEMBL1134475, “3-(4-Fluoropiperidin-3-yl)-2-phenylindoles as high affinity, selective, and orally bioavailable h5-HT(2A) receptor antagonists” (J Med Chem, 2001)
pKi: −log10 of the molar value.

These compounds were tested against D(2) dopamine receptor (Homo sapiens, UniProt P14416) (assay: Ability to displace [3H]spiperone binding to CHO cells stably expressing dopamine receptor D2).
Format: cell-based

Chain of D(2) dopamine receptor (P14416 whole entry): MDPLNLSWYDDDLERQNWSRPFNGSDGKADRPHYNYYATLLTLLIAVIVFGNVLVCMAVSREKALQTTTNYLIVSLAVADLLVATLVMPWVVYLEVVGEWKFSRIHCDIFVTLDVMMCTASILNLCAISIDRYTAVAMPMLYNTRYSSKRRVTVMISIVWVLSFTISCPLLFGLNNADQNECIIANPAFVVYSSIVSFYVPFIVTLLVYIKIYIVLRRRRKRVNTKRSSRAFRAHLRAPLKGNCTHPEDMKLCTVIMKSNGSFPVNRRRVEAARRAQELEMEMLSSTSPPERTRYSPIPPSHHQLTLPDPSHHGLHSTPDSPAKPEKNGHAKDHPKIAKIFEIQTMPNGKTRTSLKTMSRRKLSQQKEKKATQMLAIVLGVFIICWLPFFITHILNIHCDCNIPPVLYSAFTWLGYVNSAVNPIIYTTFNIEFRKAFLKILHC

Structure (SMILES) | pKi
CN1CCCCC1c1c(-c2ccccc2)[nH]c2ccccc12 (stereo unspecified) | < 5.77
CN1CCCC(c2c(-c3ccccc3)[nH]c3ccccc23)C1 (stereo unspecified) | 7.55
c1ccc(CCN2CCCC(c3c(-c4ccccc4)[nH]c4ccccc34)C2)cc1 (stereo unspecified) | 6.30
c1ccc(CN2CCCC(c3c(-c4ccccc4)[nH]c4ccccc34)C2)cc1 (stereo unspecified) | 5.80
Fc1ccc2c([C@@H]3CNCC[C@H]3F)c(-c3cccc4ccccc34)[nH]c2c1 | 5.85
F[C@@H]1CCNC[C@H]1c1c(-c2ccccc2)[nH]c2ccc(Cl)cc12 | < 5.80
Fc1ccc2c([C@@H]3CNCC[C@H]3F)c(-c3ccc4ccccc4c3)[nH]c2c1 | 6.30
Fc1ccc2c([C@@H]3CNCC[C@H]3F)c(-c3ccsc3)[nH]c2c1 | 5.80
Fc1ccc2[nH]c(-c3ccccc3)c([C@@H]3CNCC[C@H]3F)c2c1 | < 5.80
F[C@@H]1CCNC[C@H]1c1c(-c2ccccc2)[nH]c2cc(Cl)ccc12 | < 5.80
Fc1cccc2c([C@@H]3CNCC[C@H]3F)c(-c3ccccc3)[nH]c12 | < 5.80
COC(=O)c1[nH]c2cc(F)ccc2c1[C@@H]1CNCC[C@H]1F | < 5.80
Fc1ccc2c([C@@H]3CNCC[C@H]3F)c(C3CCCCC3)[nH]c2c1 | < 5.80
F[C@@H]1CCNC[C@H]1c1c(-c2ccccc2)[nH]c2c(Cl)cccc12 | < 5.80
Fc1ccc2c([C@@H]3CNCC[C@H]3F)c(-c3cccnc3)[nH]c2c1 | < 5.80

These compounds were tested against 5-hydroxytryptamine receptor 2A (Homo sapiens, UniProt P28223) (assay: Ability to displace [3H]ketanserin binding to human 5-hydroxytryptamine 2A receptor stably expressed in CHO cells).
Chain of 5-hydroxytryptamine receptor 2A (P28223 whole entry): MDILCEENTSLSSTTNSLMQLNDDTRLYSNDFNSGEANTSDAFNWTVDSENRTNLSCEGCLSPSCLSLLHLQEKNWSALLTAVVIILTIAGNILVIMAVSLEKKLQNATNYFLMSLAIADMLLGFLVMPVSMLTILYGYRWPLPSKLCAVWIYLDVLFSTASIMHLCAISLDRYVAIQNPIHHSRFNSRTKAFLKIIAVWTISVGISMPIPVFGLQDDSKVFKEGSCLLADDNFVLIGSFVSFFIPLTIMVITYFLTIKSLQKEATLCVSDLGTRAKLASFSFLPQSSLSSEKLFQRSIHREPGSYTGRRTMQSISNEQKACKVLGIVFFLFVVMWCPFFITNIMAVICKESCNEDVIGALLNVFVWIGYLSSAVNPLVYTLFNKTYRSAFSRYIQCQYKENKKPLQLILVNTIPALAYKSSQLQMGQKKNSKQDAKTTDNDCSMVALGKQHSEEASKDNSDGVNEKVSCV
Format: cell-based
In short: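 Membranes from CHO cells stably expressing human 5-HT2A, homogenized in 50 mM Tris-HCl pH 7.5, at 2 mg wet weight/mL. Ki from nonlinear least-squares regression, geometric mean of at least three determinations.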

Structure (SMILES) | pKi
Fc1ccc2c([C@@H]3CNCC[C@H]3F)c[nH]c2c1 | 7.15
CN1CCCCC1c1c(-c2ccccc2)[nH]c2ccccc12 (stereo unspecified) | 7.85
CN1CCCC(c2c(-c3ccccc3)[nH]c3ccccc23)C1 (stereo unspecified) | 8.33
c1ccc(CCN2CCCC(c3c(-c4ccccc4)[nH]c4ccccc34)C2)cc1 (stereo unspecified) | 7.23
c1ccc(CN2CCCC(c3c(-c4ccccc4)[nH]c4ccccc34)C2)cc1 (stereo unspecified) | 7.70
Fc1ccc2c([C@@H]3CNCC[C@H]3F)c(-c3cccc4ccccc34)[nH]c2c1 | 9.47
F[C@@H]1CCNC[C@H]1c1c(-c2ccccc2)[nH]c2ccc(Cl)cc12 | 7.99
Fc1ccc2c([C@@H]3CNCC[C@H]3F)c(-c3ccc4ccccc4c3)[nH]c2c1 | 9.64
Fc1ccc2c([C@@H]3CNCC[C@H]3F)c(-c3ccsc3)[nH]c2c1 | 9.96
Fc1ccc2[nH]c(-c3ccccc3)c([C@@H]3CNCC[C@H]3F)c2c1 | 8.40
F[C@@H]1CCNC[C@H]1c1c(-c2ccccc2)[nH]c2cc(Cl)ccc12 | 8.64
Fc1cccc2c([C@@H]3CNCC[C@H]3F)c(-c3ccccc3)[nH]c12 | 9.34
COC(=O)c1[nH]c2cc(F)ccc2c1[C@@H]1CNCC[C@H]1F | 7.98
Fc1ccc2c([C@@H]3CNCC[C@H]3F)c(C3CCCCC3)[nH]c2c1 | 9.60
F[C@@H]1CCNC[C@H]1c1c(-c2ccccc2)[nH]c2c(Cl)cccc12 | 9.16
Fc1ccc2c([C@@H]3CNCC[C@H]3F)c(-c3cccnc3)[nH]c2c1 | 9.46

The compounds below were run against T1, 5-hydroxytryptamine receptor 2C (Homo sapiens, UniProt P28335) (assay: Ability to displace [3H]mesulergine binding to human 5-hydroxytryptamine 2C receptor stably expressed in CHO cells).
T1 sequence (P28335 whole entry): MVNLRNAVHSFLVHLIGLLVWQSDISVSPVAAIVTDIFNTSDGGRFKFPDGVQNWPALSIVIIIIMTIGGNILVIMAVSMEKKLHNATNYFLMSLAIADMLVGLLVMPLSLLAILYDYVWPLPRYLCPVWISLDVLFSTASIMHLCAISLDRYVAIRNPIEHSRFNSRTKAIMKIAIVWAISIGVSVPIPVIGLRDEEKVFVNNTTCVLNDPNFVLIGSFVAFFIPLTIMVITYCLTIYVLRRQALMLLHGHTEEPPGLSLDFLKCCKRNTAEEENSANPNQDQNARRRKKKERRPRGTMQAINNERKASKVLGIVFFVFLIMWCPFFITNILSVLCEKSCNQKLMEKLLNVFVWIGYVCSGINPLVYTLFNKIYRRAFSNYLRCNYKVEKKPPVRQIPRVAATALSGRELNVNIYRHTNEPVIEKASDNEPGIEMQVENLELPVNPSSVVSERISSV
Format: cell-based

Structure (SMILES) | pKi
CN1CCCCC1c1c(-c2ccccc2)[nH]c2ccccc12 (stereo unspecified) | 5.70
CN1CCCC(c2c(-c3ccccc3)[nH]c3ccccc23)C1 (stereo unspecified) | 6.82
c1ccc(CCN2CCCC(c3c(-c4ccccc4)[nH]c4ccccc34)C2)cc1 (stereo unspecified) | 5.62
c1ccc(CN2CCCC(c3c(-c4ccccc4)[nH]c4ccccc34)C2)cc1 (stereo unspecified) | 5.70
Fc1ccc2c([C@@H]3CNCC[C@H]3F)c(-c3ccsc3)[nH]c2c1 | 7.30
Fc1ccc2[nH]c(-c3ccccc3)c([C@@H]3CNCC[C@H]3F)c2c1 | 6.30
Fc1cccc2c([C@@H]3CNCC[C@H]3F)c(-c3ccccc3)[nH]c12 | 6.88
COC(=O)c1[nH]c2cc(F)ccc2c1[C@@H]1CNCC[C@H]1F | < 5.70
Fc1ccc2c([C@@H]3CNCC[C@H]3F)c(C3CCCCC3)[nH]c2c1 | 8.30
F[C@@H]1CCNC[C@H]1c1c(-c2ccccc2)[nH]c2c(Cl)cccc12 | 6.81
Fc1ccc2c([C@@H]3CNCC[C@H]3F)c(-c3cccnc3)[nH]c2c1 | 7.07

These compounds were tested against T2, Adrenergic receptor alpha-1 (Rattus norvegicus, UniProt P15823+P23944+P43140) (assay: Ability to displace [3H]-prazosin binding to rat cortical membranes expressing Alpha-1 adrenergic receptors).
T2 sequence (P15823 whole entry): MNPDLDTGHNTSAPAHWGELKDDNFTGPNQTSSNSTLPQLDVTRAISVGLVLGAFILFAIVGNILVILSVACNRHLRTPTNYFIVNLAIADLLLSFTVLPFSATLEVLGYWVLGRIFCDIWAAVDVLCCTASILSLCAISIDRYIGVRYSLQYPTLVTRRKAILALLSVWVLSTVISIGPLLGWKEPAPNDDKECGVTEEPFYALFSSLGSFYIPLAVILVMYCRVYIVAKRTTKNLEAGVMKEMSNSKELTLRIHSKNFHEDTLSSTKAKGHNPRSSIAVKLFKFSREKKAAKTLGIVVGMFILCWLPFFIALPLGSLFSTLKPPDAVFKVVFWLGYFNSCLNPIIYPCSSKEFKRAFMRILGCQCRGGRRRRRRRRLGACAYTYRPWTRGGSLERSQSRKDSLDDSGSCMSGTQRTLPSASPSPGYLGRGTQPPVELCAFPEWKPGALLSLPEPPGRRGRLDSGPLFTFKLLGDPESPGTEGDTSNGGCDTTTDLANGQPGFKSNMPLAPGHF
T2 sequence (P23944 whole entry): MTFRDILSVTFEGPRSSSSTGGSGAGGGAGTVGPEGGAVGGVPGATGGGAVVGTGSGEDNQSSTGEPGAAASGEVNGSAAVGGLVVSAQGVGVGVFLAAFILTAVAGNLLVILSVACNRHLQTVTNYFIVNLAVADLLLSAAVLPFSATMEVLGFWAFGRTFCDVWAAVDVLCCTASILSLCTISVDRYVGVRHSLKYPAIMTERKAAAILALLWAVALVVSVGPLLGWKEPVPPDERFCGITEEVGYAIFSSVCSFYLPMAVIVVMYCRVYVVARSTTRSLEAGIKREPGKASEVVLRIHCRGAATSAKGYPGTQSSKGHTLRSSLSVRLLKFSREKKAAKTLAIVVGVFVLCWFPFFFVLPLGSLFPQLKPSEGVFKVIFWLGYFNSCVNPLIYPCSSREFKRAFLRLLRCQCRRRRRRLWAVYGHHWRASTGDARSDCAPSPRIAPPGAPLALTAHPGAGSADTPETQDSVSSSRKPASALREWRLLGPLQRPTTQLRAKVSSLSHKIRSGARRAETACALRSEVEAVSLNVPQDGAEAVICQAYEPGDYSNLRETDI
T2 sequence (P43140 whole entry): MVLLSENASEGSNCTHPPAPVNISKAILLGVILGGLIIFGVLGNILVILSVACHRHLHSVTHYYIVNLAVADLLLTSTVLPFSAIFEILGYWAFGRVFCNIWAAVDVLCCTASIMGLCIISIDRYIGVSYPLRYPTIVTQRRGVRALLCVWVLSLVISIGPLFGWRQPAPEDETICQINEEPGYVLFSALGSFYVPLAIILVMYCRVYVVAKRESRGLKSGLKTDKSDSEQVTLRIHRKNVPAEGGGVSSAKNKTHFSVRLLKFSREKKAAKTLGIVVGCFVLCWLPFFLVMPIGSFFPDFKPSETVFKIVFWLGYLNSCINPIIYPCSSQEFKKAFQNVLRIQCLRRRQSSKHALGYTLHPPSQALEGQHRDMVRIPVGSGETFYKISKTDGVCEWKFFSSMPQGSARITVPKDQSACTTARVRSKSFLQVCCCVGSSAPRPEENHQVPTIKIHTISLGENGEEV

Structure (SMILES) | Ki
CN1CCCCC1c1c(-c2ccccc2)[nH]c2ccccc12 (stereo unspecified) | 99 nM
CN1CCCC(c2c(-c3ccccc3)[nH]c3ccccc23)C1 (stereo unspecified) | 30 nM
c1ccc(CN2CCCC(c3c(-c4ccccc4)[nH]c4ccccc34)C2)cc1 (stereo unspecified) | 47 nM
Fc1ccc2c([C@@H]3CNCC[C@H]3F)c(-c3cccc4ccccc34)[nH]c2c1 | 8.5 nM
F[C@@H]1CCNC[C@H]1c1c(-c2ccccc2)[nH]c2ccc(Cl)cc12 | 40 nM
Fc1ccc2c([C@@H]3CNCC[C@H]3F)c(-c3ccc4ccccc4c3)[nH]c2c1 | 2.1 nM
Fc1ccc2c([C@@H]3CNCC[C@H]3F)c(-c3ccsc3)[nH]c2c1 | 2.8 nM
Fc1ccc2[nH]c(-c3ccccc3)c([C@@H]3CNCC[C@H]3F)c2c1 | 210 nM
F[C@@H]1CCNC[C@H]1c1c(-c2ccccc2)[nH]c2cc(Cl)ccc12 | 16 nM
Fc1cccc2c([C@@H]3CNCC[C@H]3F)c(-c3ccccc3)[nH]c12 | 27 nM
COC(=O)c1[nH]c2cc(F)ccc2c1[C@@H]1CNCC[C@H]1F | 7.3 nM
Fc1ccc2c([C@@H]3CNCC[C@H]3F)c(C3CCCCC3)[nH]c2c1 | 21 nM
F[C@@H]1CCNC[C@H]1c1c(-c2ccccc2)[nH]c2c(Cl)cccc12 | 6.7 nM
Fc1ccc2c([C@@H]3CNCC[C@H]3F)c(-c3cccnc3)[nH]c2c1 | 7.3 nM

These compounds were tested against Voltage-gated inwardly rectifying potassium channel KCNH2 (Homo sapiens, UniProt Q12809) (assay: Displacement of [3H]dofetilide from HEK cells expressing hERG voltage dependent IKr potassium channel Kv11.1).
Chain of Voltage-gated inwardly rectifying potassium channel KCNH2 (Q12809 whole entry): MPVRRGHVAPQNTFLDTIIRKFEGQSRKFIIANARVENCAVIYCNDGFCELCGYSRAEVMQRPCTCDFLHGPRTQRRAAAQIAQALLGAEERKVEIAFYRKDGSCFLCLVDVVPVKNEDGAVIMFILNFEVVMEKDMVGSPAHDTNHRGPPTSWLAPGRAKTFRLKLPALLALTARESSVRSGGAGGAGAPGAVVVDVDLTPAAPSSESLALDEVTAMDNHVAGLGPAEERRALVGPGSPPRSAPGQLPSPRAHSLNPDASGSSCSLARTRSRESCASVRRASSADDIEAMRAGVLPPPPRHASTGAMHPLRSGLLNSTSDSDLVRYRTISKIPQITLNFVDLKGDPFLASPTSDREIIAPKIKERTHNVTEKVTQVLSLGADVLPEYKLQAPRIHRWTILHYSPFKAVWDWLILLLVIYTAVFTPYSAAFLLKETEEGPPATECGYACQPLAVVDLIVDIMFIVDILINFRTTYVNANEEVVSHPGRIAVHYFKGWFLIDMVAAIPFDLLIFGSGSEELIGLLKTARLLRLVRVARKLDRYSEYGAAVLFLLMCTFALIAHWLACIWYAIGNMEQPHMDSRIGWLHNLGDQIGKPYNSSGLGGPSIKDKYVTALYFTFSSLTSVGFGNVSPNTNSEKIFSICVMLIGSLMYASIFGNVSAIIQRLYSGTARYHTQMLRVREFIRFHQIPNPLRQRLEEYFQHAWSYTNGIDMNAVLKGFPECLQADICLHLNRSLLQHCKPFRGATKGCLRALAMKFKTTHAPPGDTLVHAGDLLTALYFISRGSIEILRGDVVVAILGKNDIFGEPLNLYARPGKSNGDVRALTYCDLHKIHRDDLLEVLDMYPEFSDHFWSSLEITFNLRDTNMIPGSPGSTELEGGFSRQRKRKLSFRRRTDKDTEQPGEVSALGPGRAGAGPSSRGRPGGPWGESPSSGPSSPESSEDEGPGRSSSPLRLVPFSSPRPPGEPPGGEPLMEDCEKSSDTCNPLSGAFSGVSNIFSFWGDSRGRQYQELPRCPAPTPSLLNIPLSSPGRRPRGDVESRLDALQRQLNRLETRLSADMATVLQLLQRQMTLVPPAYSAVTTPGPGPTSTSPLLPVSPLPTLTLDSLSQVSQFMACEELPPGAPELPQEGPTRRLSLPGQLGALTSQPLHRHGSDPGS

Structure (SMILES) | pKi
CN1CCCC(c2c(-c3ccccc3)[nH]c3ccccc23)C1 (stereo unspecified) | 5.02
Fc1ccc2c([C@@H]3CNCC[C@H]3F)c(-c3cccc4ccccc34)[nH]c2c1 | 6.96
Fc1ccc2c([C@@H]3CNCC[C@H]3F)c(-c3ccc4ccccc4c3)[nH]c2c1 | 6.30
Fc1ccc2c([C@@H]3CNCC[C@H]3F)c(-c3ccsc3)[nH]c2c1 | 5.82
Fc1ccc2[nH]c(-c3ccccc3)c([C@@H]3CNCC[C@H]3F)c2c1 | < 5.15
